Data set [1] is described as follows: Selectivity index, CC50 for african green monkey Vero B cells to EC50 for DENV serotype 2 strain New Guinea C by CPE-reduction assay.
A short description of data set [2]: Selectivity index, CC50 for african green monkey Vero B cells to EC50 for DENV serotype 2 strain New Guinea C by virus yield-reduction assay. It is filed as toxicity, cell-based. The conditions noted are these: read-out: Selectivity Index. An outline of the steps: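 Selectivity index is CC50 divided by EC50. The EC50 comes from a dose-response measurement of the dengue virus RNA produced by virus-infected cells treated with compound (virus yield reduction).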

Data set [3] has as its system dengue virus type 2. Kind of data set: Antiviral activity against DENV serotype 2 strain New Guinea C infected in african green monkey Vero cells assessed as reduction in production and release of infectious progeny virions after 2 hrs by virus yield-reduction assay. It is filed as functional, organism-based. The method, boiled down:
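Dose-response validation in virus-infected, compound-treated cells. Read-out was the amount of dengue viral RNA produced, quantified as a virus yield reduction. EC50 was derived from this.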

Data set [4] is described as follows: Cytotoxicity against DENV serotype 2 strain New Guinea C infected african green monkey Vero B cells by virus yield-reduction assay. It is filed as cell-based. Particulars: chlorocebus sabaeus.
A short description of data set [5]: Cytotoxicity against DENV serotype 2 strain New Guinea C infected african green monkey Vero B cells by CPE-reduction assay. The format is cell-based. Particulars: chlorocebus sabaeus.
Data set [6] has as its system dengue virus type 2. Nature of the data set: Antiviral activity against DENV serotype 2 strain New Guinea C infected in african green monkey Vero-B cells assessed as inhibition of virus-induced cytopathic effect after 2 hrs by CPE-reduction assay. It is filed as functional, organism-based. The method, boiled down: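 Virus and compound mixed and pre-incubated together for 2 h at 37 °C before being added to cells. Co-addition without pre-incubation was also tested. Read-out was inhibition of virus-induced cytopathic effect (cell death). EC50 was taken from the dose-response.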
On the technique in general: Damage to the host cells serves as the signal in cytopathic effect assays.

Data set [7] concerns dengue virus type 2. Kind of data set: Antiviral activity against DENV serotype 2 strain New Guinea C infected in BHK-21 cells assessed as inhibition of plaque formation after 2 hrs by plaque-reduction assay. It is filed as functional, organism-based. The method, boiled down: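 Dose-response effect on production of infectious dengue virus serotype 2 progeny, read as plaque formation. EC50 was derived from the plaque counts.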
In general terms: In a plaque reduction assay, fewer plaques than in the control indicate reduced infectivity or spread.

For data set [8], the system named is Yellow fever virus. Nature of the data set: Antiviral activity against Yellow fever virus. It is filed as functional, organism-based.

The EC50 is the midpoint of the concentration-response curve. Broadly, the CC50 is the concentration giving 50% cytotoxicity. Take `COc1ccc(C2=NN(c3nc(-c4ccc(-c5ccccc5)cc4)cs3)C(c3ccc(O)c(OC)c3)C2)cc1` (stereo unspecified): the “Selectivity Index” value in data set [1] turned out to be 2. Further, the selectivity ratio in data set [2] was found to be 7. Further, the EC50 amounted to 3.79 µM in data set [3] and 8.4 µM in data set [6]. The 50% cytotoxic concentration (CC50) in data set [4] is 25.6 µM; in data set [5] it was 16.8 µM.
In the case of `C(=N\Nc1nc(-c2ccc(-c3ccccc3)cc2)cs1)/c1ccccc1`, in data set [1], the “Selectivity Index” value was >4. Further, the selectivity ratio in data set [2] is > 1. Besides, the 50% effective concentration (EC50) in data set [3] is 128 µM; in data set [6] it was 35.2 µM. Further, the CC50 in data set [4] and in data set [5] was > 141 µM in each case.
In the case of `NC(=O)c1ncn([C@@H]2O[C@H](CO)[C@@H](O)[C@H]2O)n1` [RIBAVIRIN], in data set [2], the selectivity ratio is > 9. The EC50 in data set [3] stood at 47.9 µM. Besides, the CC50 in data set [4] was > 410 µM.
Regarding `Oc1ccc(/C=N/Nc2nc(-c3ccc(-c4ccccc4)cc3)cs2)cc1`, the “Selectivity Index” value in data set [1] is reported as >8. In data set [2], the selectivity ratio is > 25. Moreover, the 50% effective concentration (EC50) stood at 5.29 µM in data set [3] and 16.8 µM in data set [6]. Further, the half-maximal cytotoxic concentration (CC50) in data set [4] and in data set [5] was > 135 µM throughout.
With `COc1ccc(C2=NN(c3nc(-c4ccc(Cl)cc4)cs3)C(c3ccc(O)c(OC)c3)C2)cc1` (stereo unspecified), in data set [1], the “Selectivity Index” value stood at 3. Further, in data set [2], the selectivity ratio came out at 8. Further, the concentration giving a half-maximal response (EC50) in data set [3] was 7 µM; in data set [6] it was 0.79 µM. Besides, the CC50 came to 54.6 µM in data set [4] and 2.4 µM in data set [5].
Take `COc1ccc(C2=NN(c3nc(-c4ccc(-c5ccccc5)cc4)cs3)C(c3ccc(O)cc3)C2)cc1` (stereo unspecified): the “Selectivity Index” value in data set [1] is on record as >4. Besides, the selectivity ratio in data set [2] came out at 5. Further, the concentration for a half-maximal effect (EC50) in data set [3] stood at 18.6 µM; in data set [6], 24.8 µM. The CC50 is 99.3 µM in data set [4] and > 99 µM in data set [5].
Turning to `COc1ccc(/C(C)=N/Nc2nc(-c3ccc(-c4ccccc4)cc3)cs2)cc1`, the “Selectivity Index” value in data set [1] came out at 2. The selectivity ratio in data set [2] turned out to be 7. In addition, the 50% effective concentration (EC50) was determined as 17.7 µM in data set [3] and 100 µM in data set [6]. The CC50 in data set [4] was determined as 117 µM; in data set [5] it was 200 µM.
For `C/C(=N\Nc1nc(-c2ccc(Cl)cc2)cs1)c1ccc(O)cc1`, the “Selectivity Index” value in data set [1] was found to be 25. The selectivity ratio in data set [2] was determined as 95. The EC50 in data set [3] turned out to be 1.32 µM; in data set [7] (BHK-21, 2 h), 1.39 µM; in data set [6], 5.8 µM. The CC50 was found to be 125 µM in data set [4] and 145 µM in data set [5]. Moreover, the inhibition result in data set [7] is “Dose-dependent effect”.
For the molecule `Oc1ccc(C2=NN(c3nc(-c4ccc(-c5ccccc5)cc4)cs3)C(c3ccccc3)C2)cc1` (stereo unspecified), the “Selectivity Index” value in data set [1] was 6. Moreover, the selectivity ratio in data set [2] stood at 10. Moreover, the concentration giving a half-maximal response (EC50) in data set [3] came out at 8.44 µM; in data set [6], 13.2 µM. Besides, the 50% cytotoxic concentration (CC50) turned out to be 86.8 µM in data set [4] and 79.2 µM in data set [5].
As usually defined, the IC50 is the concentration needed to halve the response being measured. The molecule `Cc1nc(-n2nc(-c3ccccc3)cc2-c2ccccc2)sc1C(=O)/C=C/c1ccc(Cl)c(Cl)c1` returned a half-maximal inhibitory concentration (IC50) in data set [8] of 51 µM.
Same read-out and setting: then `Nc1ccccc1SCc1csc(-c2ccc(Cl)cc2)n1`, with 31 µM.
For the molecule `C/C(=N\Nc1nc(-c2ccc(-c3ccccc3)cc2)cs1)c1ccc([N+](=O)[O-])cc1`, in data set [1], the “Selectivity Index” value worked out at 2. Also, the selectivity ratio in data set [2] is 6. Moreover, the figures for the EC50 in data set [3] and in data set [6] were 12.2 µM and 41 µM, respectively. For the same molecule, the half-maximal cytotoxic concentration (CC50) in data set [4] turned out to be 70.8 µM; in data set [5], 82 µM.

Values taken from ChEMBL document CHEMBL3400080, “Design, synthesis, optimization and antiviral activity of a class of hybrid dengue virus E protein inhibitors” (Bioorg Med Chem Lett, 2015).
